# Measurements of several laboratories.
# Protocols differ between the studies behind these lines.
# Target: Cyclin-dependent kinase 8 (CDK8, Homo sapiens, UniProt P49336)
SMILES,assay,conditions,remaining binding [%]
CC1CCCN1c1nccc(-c2cnn3ncccc23)n1 (centres unmarked),binding,1 µM,100
CC(=O)C1=C(C)N(c2cccc(C(F)(F)F)c2)C(=O)N[C@@H]1c1ccc(C#N)nc1,"cell-free assay, competition with immobilised ligand",1 µM,65.3
O=C(NCCCN1CCOCC1)c1ccc(Nc2nccc(-c3cc4ccccc4s3)n2)cc1,"binding, competition with immobilised ligand",1 µM,79
Cc1cc(NC(=O)c2cccc(S(F)(F)(F)(F)F)c2)cc(-n2ccn3nc(-c4cccnc4)cc23)c1,"cell-free assay, competition with immobilised ligand",1 µM,86.2
CNC(=O)[C@@H]1CC[C@@H](n2c(-c3ccc4cnccc4c3)nc3ccc(C(=O)NCc4cccc(C(N)=O)c4)cc32)C1,"binding, competition with immobilised ligand",1 µM,100
FC(F)(F)Oc1cccc(-c2cnc3ccc(-c4ccncc4)nn23)c1,"cell-free assay, competition with immobilised ligand",5 µM,12
COc1ncc2cc3ccccc3nc2c1C#N,"cell-free assay, competition with immobilised ligand",5 µM,100
N[C@@H]1CCN(c2nccc(-c3cnn4ncccc34)n2)C1,binding,1 µM,100
O=C(NCC1CCOCC1)c1n[nH]cc1NC(=O)c1c(F)cccc1F,"binding, competition with immobilised ligand",1 µM,100
F[C@@H]1CCN(c2nccc(-c3cnn4ncccc34)n2)C1,binding,1 µM,100
COc1ccc2c(O[C@@H]3C[C@H]4C(=O)N[C@]5(C(=O)O)CC5/C=C\CCCCC[C@H](NC(=O)OC5CCCC5)C(=O)N4C3)cc(-c3csc(NC(=O)C(C)C)n3)nc2c1C (some centres unmarked),"cell-free assay, competition with immobilised ligand",1 µM,68
O=C(NCCCN1CCOCC1)c1ccc(Nc2ncc(Cl)c(-c3ccc(Cl)s3)n2)cc1,"binding, competition with immobilised ligand",1 µM,100
Cc1cnn2ncc(-c3ccnc(N(C)C)n3)c2c1,binding,1 µM,93
Nc1ncc2c(n1)-c1c([nH]c3ccc(C#CC4CC4)cc13)CCCC2,"binding, competition with immobilised ligand",1 µM,100
C[C@H](NC(=O)c1cnc2n1[C@](C)(Cc1ccc(C#N)cc1)C(=O)N2c1cc(Cl)c(F)c(Cl)c1)C(=O)NC1(c2ccccn2)CC1,"cell-free assay, competition with immobilised ligand",1 µM,100
O=C(c1ccc(Nc2ncc(Cl)c(-c3ccc(Cl)s3)n2)cc1)N1CCC(N2CCCC2)CC1,"binding, competition with immobilised ligand",1 µM,100
c1cnn2ncc(-c3ccnc(N4CCC45COC5)n3)c2c1,binding,1 µM,100
CN(C)c1ncnc(-c2ccc3nc(Nc4cc(CN5CCN(C(=O)CC(F)(F)F)CC5)ccn4)[nH]c3c2)c1Cl,"cell-free assay, competition with immobilised ligand",1 µM,90
C[C@@H]1CCN(c2nccc(-c3cnn4ncccc34)n2)C1,binding,1 µM,51
C[C@@]1(Cc2ccc(C#N)cc2)C(=O)N(c2cc(Cl)cc(Cl)c2)c2ncc(C(=O)NC3(c4nc(C5CCC5)no4)CC3)n21,"cell-free assay, competition with immobilised ligand",1 µM,100
